In the library only some 3% were active in any assay of this set; here they are far more common.
V-ATPase pH: regulators of yeast V-ATPase proton transport; S. cerevisiae, pHLuorin cytosolic pH fluorescence; response, % at 10 µM; actives 0.37% (n = 350,000); in the data active means response mostly above about 7.3%, no sharp cut-off; inactive means mostly below about 5.4%; further: actives read high
AI-2 QS modul: Vibrio harveyi AI-2 quorum sensing modulation; activity change, % at 7.5 µM; actives 0.4% (n = 300,000); Vibrio harveyi JMH597 AI-2 luminescence/OD600 ratio, 9 h; hits give low values; strain lacks LuxN and CqsS sensors; 0 = neutral-control median; in the data active means activity change below about -75%, passing the limit was not always enough;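 further: luminescence divided by OD600 gain over 9 h not by final OD600 alone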
CendR NRP1 mod: modulators of CendR peptide binding to human neuropilin-1 | FAM-RPARPAR peptide binding to NRP-1, fluorescence polarization | inhibition, % at 25 µM | actives 0.85% (n = 360,000);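 active means inhibition or corrected inhibition above about 18%, plus a signal ratio from 0.5 to 1.5, limit read from the data, passing the limit was not always enough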
Yeast superoxide: yeast age-related superoxide inhibition as caloric restriction mimetic. AID 2690. S. cerevisiae aged cells, superoxide DHE fluorescence; hits give low values. actives 0.18% (n = 330,000). superoxide response (% of plate mean), % at 10 µM;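 active means superoxide response under a set limit, about three screen SD below normal, cut at about 65% in these data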;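 further: yeast aged for seven days with compound at 30 °C before DHE staining; 100% = average MFI of all compound-treated wells on the plate with controls excluded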
HIF act: HIF pathway transcriptional activation; activation, % at 7.5 µM (by protocol); U2OS HRE-luciferase reporter, luminescence; normalized: DMSO 0%, desferrioxamine 100%; actives 0.32% (n = 300,000);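 active means mean activation of at least 10% of the iron chelator positive control signal, with at least half of replicates also reaching 10%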
T cruzi inh: T. cruzi replication inhibition | T. cruzi beta-gal in NIH3T3, luminescence, 90 h | inhibition, % (no concentration beside the values) | actives 1.4% (n = 300,000);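 active means mean inhibition across valid replicates above about 55%, limit read from the data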;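 further: signal also drops with host cell toxicity which is not excluded here; 0% = plate median of DMSO wells and 100% = zero luminescence signal; higher percent means less beta-gal luminescence so fewer parasites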
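compound dosing = single 50 nL compound addition per well in DMSO | material = NIH/3T3 host cells with β-galactosidase reporter T. cruzi | input = 5,000 host fibroblasts per well | timing = ≥90 h infection period, 3 h prior cell attachment | read-out basis = percent inhibition of parasite-derived β-gal signal | detection = GalScreen β-gal luminescence, detergent lysis, 60 min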
Superoxide pick: confirmation of caloric restriction mimetics inhibiting yeast age-related superoxide; superoxide response (% of plate), % at 10 µM; actives 1% (n = 850); AID 434994; shares compounds with Yeast superoxide; S. cerevisiae aging, superoxide DHE fluorescence; hits give low values;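 active means superoxide signal below 65% of the plate average of sample wells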;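 further: cells aged with compound for 7 days at 30 degrees C before staining; 100% equals mean DHE fluorescence of all compound wells on the plate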
DHE counter: DHE fluorescence interference, counter-screen artifact | fluorescence response, % at 10 µM | 850 tested, under 10 active | S. cerevisiae BY4741, flow cytometry; hits give low values | AID 435000 | shares compounds with Yeast superoxide;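 active means fluorescence response below 15%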;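 further: percent of the mean fluorescence averaged over all compound wells on the plate; lower means stronger quenching of DHE signal or ROS scavenging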
An asterisk follows results filed as active; . = not tested or not shown.

SMILES | V-ATPase pH | AI-2 QS modul | CendR NRP1 mod | Yeast superoxide | HIF act | T cruzi inh | Superoxide pick | DHE counter
COC(=O)CSc1nnc(-c2ccc(OC)c(OC)c2)o1 | 2 | 7 | -1 | 95 | 0 | 17 | 113 | 102
Cc1ccc(CN(CC(=O)NCCc2ccccc2)C(=O)CCCC(=O)Nc2cc(C)on2)cc1 | 2 | 19 | 10 | 64* | 0 | -8 | 108 | 91
OCc1ccccc1OCCOc1ccc(Cl)c2cccnc12 | 5 | -6 | -3 | 91 | 2 | 6 | . | .
CC(=O)O[C@H]1C[C@@H]2CC[C@@H]3[C@H](CC[C@@]4(C)[C@H]3C[C@H]([N+]3(C)CCCCC3)[C@@H]4OC(C)=O)[C@@]2(C)C[C@@H]1N1CCCCC1 | . | 10 | . | 92 | 0 | 17 | 103 | 91
CCCNC(=O)CS(=O)(=O)Cc1nc(-c2cccc(OC)c2)oc1C | -1 | 19 | -12 | 91 | 0 | -2 | . | .
Cc1ccc(O)c(-c2cc(C(=O)Nc3ccc(S(=O)(=O)N4CC(C)OC(C)C4)cc3)[nH]n2)c1 (centres undefined) | -3 | 26 | 4 | 87 | -1 | 45 | . | .
Cc1ccc(-c2nnc(Nc3ccc(C(=O)N(C)C)cc3)c3ccccc23)cc1S(=O)(=O)NCC1CCCO1 (centres undefined) | 3 | 6 | -1 | 97 | 0 | -17 | 115 | 115
COc1cccc(CN(C)CC(=O)NCc2ccc(F)cc2)c1OC | 2 | 3 | -2 | 39* | -16 | -1 | 106 | 88
COc1ccc(-c2c(-c3cc(OC)cc(OC)c3)n(C)c3ccc(-c4ccc(SC)cc4)cc23)cc1 | -4 | . | 10 | 65* | . | . | 97 | 96
COc1ccc(C(=O)NNC(=S)NC(=O)c2ccc(Cl)cc2)cc1 | -2 | -72 | . | 205 | 0 | 12 | . | .
O=C(Nc1ccc2ccccc2c1)c1ccc(Cl)cc1Cl | -1 | 9 | 7 | 50* | -12 | 11 | 95 | 100
CCN(CC)CC(O)Cn1c2ccccc2c2ccccc21 (centres undefined) | 2 | 16 | 2 | 87 | -1 | 4 | 112 | 90
Cc1ccc(S(=O)(=O)N2CCN(CC(=O)N/N=C\c3ccccn3)CC2)cc1 | -3 | 7 | 6 | 116 | 0 | 0 | . | .
Cn1c(=S)[nH]c2c(c1=O)C(C)(C)Cc1ccccc1-2 | 1 | 13 | -1 | 70 | 0 | 13 | . | .
COc1ccc(CCC(=O)NCCOc2ccc(C)cc2)cc1 | 0 | 15 | 0 | 39* | -16 | -3 | 95 | 91
CCSc1ncc(Cl)c(C(=O)Nc2ccccc2)n1 | 0 | 12 | 3 | 100 | . | 2 | 107 | 90
O=C(c1ccc(CS(=O)Cc2ccccc2Cl)o1)N1CCN(C2CCCCC2)CC1 (centres undefined) | -3 | 10 | 0 | 104 | 1 | 5 | . | .
CSc1ccc(/C=C(\C#N)C(=O)NC2CCCCC2)cc1 | -2 | 9 | 7 | 60* | 0 | -4 | 102 | 91
Cc1ccc(S(=O)(=O)N(C)c2ccc(N)cc2)cc1 | -3 | 23 | -8 | 92 | 0 | -2 | 107 | 104
COc1ccc(/C(C#N)=C/c2ccccn2)cc1 | 2 | 18 | -1 | 58* | -22 | -6 | 122 | 109
CC(C)CCC(CCNCc1ccccn1)c1ccc(Cl)cc1 (centres undefined) | -2 | 44 | -2 | 48* | -27 | 1 | 107 | 109
O=C(NCc1ccc(Cl)cc1)C1CCCN(c2cnccn2)C1 (centres undefined) | -4 | -3 | -10 | 65* | 1 | 12 | 112 | 112
CC(=O)Nc1ccc(S(=O)(=O)Nc2nc3nc(-c4ccccc4)cc(-c4ccccc4)n3n2)cc1 | 0 | 25 | -29 | 60* | -30 | -2 | 96 | 94
O=C(Nc1nnc(-c2ccc(F)cc2)o1)c1ccc(S(=O)(=O)N2CCOCC2)cc1 | -3 | 51 | -4 | 98 | 0 | 41 | 105 | 112
CS(=O)(=O)n1nc(-c2ccc(Cl)cc2)nc1N | 3 | 32 | 18 | 111 | 0 | -5 | . | .
